Compound activity: PubChem, Johns Hopkins Ion Channel Center
TRPC6 inh: inhibitors of mouse TRPC6 channel. Q61143. HEK293-TRPC6, membrane potential dye, ACh-evoked depolarization; active compounds read low. B-score at 10 µM. hit rate 1.1% among 310,000;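 active means B-score under library mean minus 3 SD, initial fluorescence not abnormally high, positive integrated signal ratio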;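 further: B-score derived from integrated fluorescence ratio over the kinetic read; more negative B-score means stronger inhibition of depolarization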
TRPC6 act: mouse TRPC6 channel activation. Q61143. HEK293-TRPC6 membrane potential dye fluorescence; active compounds read high. hit rate 0.13% among 310,000. B-score at 10 µM;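 active means B-score of the integrated fluorescence ratio above library mean plus 3 SD, and starting fluorescence ratio within library mean plus 5 SD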;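 further: higher score means more depolarization so channel activation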
TRPC4 act: activators of mouse TRPC4 channel | Q9QUQ5 | HEK293 TRPC4beta/mu-opioid, Fluo4 calcium fluorescence; active compounds read high | B-score at 10 µM | hit rate 0.49% among 310,000;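 active means B-score above 5 SD of library B-scores, and initial fluorescence ratio not above library mean plus 5 SD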;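 further: positive B-score marks a calcium rise read as TRPC4 activation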
Target sequence (Q9QUQ5 whole entry, looked up): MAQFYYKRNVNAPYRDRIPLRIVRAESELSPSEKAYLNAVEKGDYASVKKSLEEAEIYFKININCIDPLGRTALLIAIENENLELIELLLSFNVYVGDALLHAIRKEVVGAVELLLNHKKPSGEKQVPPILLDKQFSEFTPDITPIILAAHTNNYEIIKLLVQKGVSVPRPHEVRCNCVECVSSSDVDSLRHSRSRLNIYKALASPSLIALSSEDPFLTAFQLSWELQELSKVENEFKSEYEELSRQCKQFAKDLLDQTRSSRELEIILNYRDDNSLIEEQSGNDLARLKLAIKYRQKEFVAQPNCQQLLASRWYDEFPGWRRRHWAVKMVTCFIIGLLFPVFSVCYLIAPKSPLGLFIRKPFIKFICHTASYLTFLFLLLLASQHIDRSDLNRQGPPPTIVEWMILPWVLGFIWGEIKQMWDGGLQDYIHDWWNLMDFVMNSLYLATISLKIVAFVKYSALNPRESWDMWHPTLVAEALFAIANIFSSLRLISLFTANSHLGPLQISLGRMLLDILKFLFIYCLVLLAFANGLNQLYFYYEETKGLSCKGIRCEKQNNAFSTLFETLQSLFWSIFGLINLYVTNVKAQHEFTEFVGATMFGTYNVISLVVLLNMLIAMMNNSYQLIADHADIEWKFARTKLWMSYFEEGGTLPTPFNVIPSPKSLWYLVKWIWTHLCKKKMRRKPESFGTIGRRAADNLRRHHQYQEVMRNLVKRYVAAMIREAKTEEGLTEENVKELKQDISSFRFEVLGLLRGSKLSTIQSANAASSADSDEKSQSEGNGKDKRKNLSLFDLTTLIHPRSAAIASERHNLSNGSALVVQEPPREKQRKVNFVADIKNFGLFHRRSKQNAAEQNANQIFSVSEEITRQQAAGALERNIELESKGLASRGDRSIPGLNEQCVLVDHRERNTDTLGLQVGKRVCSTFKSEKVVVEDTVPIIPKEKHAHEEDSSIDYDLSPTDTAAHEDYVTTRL
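system = HEK293 cells stably co-expressing mouse TRPC4beta and mu-opioid receptor | schedule = Fluo4 dye loading 45 min at room temperature, 110 s recording | measure = B-scored integrated calcium fluorescence ratio | signal = Fluo4 calcium-sensitive dye fluorescence, kinetic, 1 Hz baseline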
TRPC4 inh: TRPC4 (mouse) channel inhibition; Q9QUQ5; HEK293 TRPC4beta/mu-opioid, DAMGO-evoked Fluo4 calcium flux; active compounds read low; B-score at 10 µM; hit rate 0.39% among 300,000; AID 2247;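 active means B-score over 3 SD under the library average, no early fluorescence shift, positive overall ratio signal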
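material = TRPC4beta/mu-opioid receptor HEK293 cell line | probe or stimulus = sequential submaximal and maximal DAMGO stimulation | compound dosing = one concentration per compound | measured by = Fluo4 Ca2+ flux fluorescence | evaluation = integrated fluorescence ratio relative to baseline, converted to per-well B score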
TRPC4 potent: TRPC4 (mouse) allosteric potentiation; Q9QUQ5; HEK293 TRPC4beta/mu-opioid, DAMGO EC20, Fluo-4 Ca2+ flux; active compounds read high; B-score at 10 µM; hit rate 0.42% among 310,000; AID 2227;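 active means B-score of calcium response area above 5 SD of library B-scores, with initial fluorescence ratio within 5 SD of library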
TRPC4 sel inh 2: second selectivity test of TRPC6 inhibitors: effect on mouse TRPC4. shares compounds with TRPC6 inh. HEK293 TRPC4/MOR, membrane potential dye fluorescence; channel activated by saturating DAMGO dose. inhibition, % at 10 µM. hit rate 42% among 920. AID 2776;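 active means compounds whose fluorescence signal differed from control wells by over 3 SD, either direction, in both duplicate plates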
TRPC4 spec: selectivity of TRPC6 inhibitors: effect on mouse TRPC4; hit rate 61% among 920; HEK293 TRPC4/mu-opioid, membrane potential fluorescence; activity change, negative = inhibition, % at 10 µM; shares compounds with TRPC6 inh;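 active means rise or fall in signal beyond 3 SD of buffer-only wells in both replicate plates, either sign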;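 further: integrated kinetic ratio of fluorescence range over baseline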
HEK293 MPD ctr 2-1: second counter-screen for TRPC6 inhibitors: parental HEK293 cells; shares compounds with TRPC6 inh; parental HEK293 membrane potential dye fluorescence; maximal acetylcholine challenge after compound addition; signal change vs control, % at 10 µM; hit rate 31% among 920;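 active means membrane potential signal moving either way by over 3 SD of the maximum-effect control, in both duplicate plates, meaning non-specific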
HEK293 MPD ctr-1: counter-screen for TRPC6 inhibitors: effect in parental HEK293 cells | shares compounds with TRPC6 inh | parental HEK293 membrane potential dye fluorescence | membrane potential signal change, % at 10 µM | hit rate 60% among 920 | AID 2780;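 active means membrane potential signal shifting up or down by more than 3 SD of buffer-only wells, on both duplicate plates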
HEK293 MPD ctr-2: parental HEK293 nonspecific activity of TRPC6 modulators; shares compounds with TRPC6 inh; membrane potential dye fluorescence; membrane potential signal change, % at 10 µM; hit rate 51% among 2,400; AID 488924;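 active means membrane potential signal moves up or down beyond 5 SD from buffer-only wells, on both duplicate plates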
HEK293 MPD ctr 2-2: second check of TRPC6 modulator effects in parental HEK293 cells; shares compounds with TRPC6 inh; membrane potential dye fluorescence; after compound, maximal acetylcholine stimulation; inhibition, % at 10 µM; hit rate 14% among 2,400;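 active means membrane potential signal drops by more than 5 SD from the mean control signal, in both duplicate plates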
TRPC4 ctr mod: tests whether TRPC6 modulators also affect mouse TRPC4; AID 488927; hit rate 69% among 2,400; percent change from control (negative = decrease, positive = increase), % at 10 µM; shares compounds with TRPC6 inh; HEK293 TRPC4/mu-opioid, membrane potential fluorescence;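 active means membrane potential signal moved up or down beyond 5 SD of buffer control wells, in both duplicate plates, actives on both sides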
TRPC4 ctr inh 2: second selectivity test of TRPC6 modulators against mouse TRPC4. shares compounds with TRPC6 inh. HEK293 TRPC4/mu-opioid, membrane potential dye fluorescence; stimulated with maximal-effect DAMGO. inhibition, % at 10 µM. hit rate 55% among 2,400. AID 488928;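 active means drop in membrane potential signal beyond 5 SD of the control wells in both duplicate plates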;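 further: TRPC4 counter screen for TRPC6 hits run under conditions tuned for TRPC6 not TRPC4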
TRPC6 block conf: confirmation of mouse TRPC6 inhibitors; shares compounds with TRPC6 inh; HEK293-TRPC6, membrane potential dye, ACh-evoked depolarization; inhibition, % at 10 µM; hit rate 43% among 3,300; AID 488960;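 active means fluorescence ratio falls more than 5 SD below the full-stimulation control mean, in both duplicate runs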;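 further: integrated fluorescence ratio of peak minus minimum over baseline after agonist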
TRPC6 act conf: mouse TRPC6 activator confirmation; hit rate 11% among 2,800; shares compounds with TRPC6 inh; activation, % at 10 µM; HEK293-TRPC6 membrane potential dye fluorescence, FDSS;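 active means ratio signal rise beyond 5 SD above unstimulated control wells' mean, seen in both duplicate runs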
Of the large screens only hits and unclear results are named; the others gave an inactive call (follow-up assays come after a bar, where shown). Most compounds without a hit are left out; they make up all but 2.3% or so of the library.

COc1ccccc1Nc1nc2ccccc2[nH]1	none
O=C(CC1C(=O)NCCN1Cc1c(F)cccc1Cl)NCCc1ccccn1 (stereo not given)	none
CCOC(=O)C1=C(N)OC2=C(C(=O)CC(C)(C)C2)C1c1ccc(C)s1 (stereo not given)	none
Cc1ccc(NC(=O)/C=C\C(=O)NCC(=O)O)cc1	none
COc1ccc(OC)c(Nc2nc(NCCO)c3ccccc3n2)c1	TRPC6 inh -9, TRPC4 inh -5 | TRPC4 sel inh 2 44% | TRPC4 spec -24% | HEK293 MPD ctr 2-1 32% | HEK293 MPD ctr-1 -274% | TRPC6 block conf 79% | TRPC6 act conf inactive
CCC(=O)N1N=C(c2ccccc2)CC1c1ccccc1 (stereo not given)	none
CC(=O)NC(CC(=O)Oc1ccc(C)cc1Br)c1ccccc1 (stereo not given)	none
COC(C(=O)Nc1ccc(S(=O)(=O)Nc2cccc3ccccc23)cc1)c1ccccc1 (stereo not given)	none
O=C(CCS(=O)(=O)c1cccc2nonc12)Nc1ccc(Br)cc1	none
Cn1c(-c2c(N)n(CCc3ccccc3)c3nc4ccccc4nc23)nc2ccccc21	TRPC6 inh -5.7, TRPC4 inh -6 | HEK293 MPD ctr-2 264% | HEK293 MPD ctr 2-2 inactive | TRPC4 ctr mod 56% | TRPC4 ctr inh 2 80% | TRPC6 block conf inactive | TRPC6 act conf inactive
CC1CN(c2ccccc2)CCN1Cc1nc(Cc2ccccc2)no1 (stereo not given)	none
COc1ccc2ccccc2c1CNC(C)CCc1ccccc1 (stereo not given)	TRPC6 inh -7.8 | TRPC4 sel inh 2 34% | TRPC4 spec 90% | HEK293 MPD ctr 2-1 inactive | HEK293 MPD ctr-1 56% | TRPC6 block conf 53%
COc1cc(OC)c(C(=O)Nc2ccncc2)cc1OC	TRPC6 inh -5.09 | HEK293 MPD ctr-2 inactive | HEK293 MPD ctr 2-2 72.5% | TRPC4 ctr mod -8.5% | TRPC4 ctr inh 2 36.0% | TRPC6 block conf 45.5% | TRPC6 act conf inactive
CC1C/C(=N/Nc2nc3ccccc3[nH]2)CC(C)(C)C1 (stereo not given)	TRPC6 inh -5.4 | HEK293 MPD ctr-2 inactive | HEK293 MPD ctr 2-2 inactive | TRPC4 ctr mod inactive | TRPC4 ctr inh 2 48% | TRPC6 block conf inactive | TRPC6 act conf inactive
CNC(=O)CC1C(=O)N(c2ccc(F)cc2)C(=S)N1NC(=O)c1ccc(Cl)cc1 (stereo not given)	TRPC6 inh -5.57 | HEK293 MPD ctr-2 inactive | HEK293 MPD ctr 2-2 inactive | TRPC4 ctr mod inactive | TRPC4 ctr inh 2 inactive | TRPC6 block conf inactive | TRPC6 act conf inactive
Cc1sc2nc(CN3CCCCC3)nc(Nc3ccc4c(c3)OCCO4)c2c1C	TRPC6 inh -5 | HEK293 MPD ctr-2 inactive | HEK293 MPD ctr 2-2 inactive | TRPC4 ctr mod inactive | TRPC4 ctr inh 2 inactive | TRPC6 block conf 44%
CC1CCCN1CC#CC(O)(c1ccccc1)c1ccccc1 (stereo not given)	TRPC6 inh -8.69, TRPC4 inh -7 | TRPC4 sel inh 2 inactive | TRPC4 spec 4.5% | HEK293 MPD ctr 2-1 -43.5% | HEK293 MPD ctr-1 8.2% | TRPC6 block conf 81.9%
O=C(CCC(=O)N1CCN(c2ccccn2)CC1)Nc1nnc(C(F)(F)F)s1	none
O=C1/C(=C\c2cc(Cl)c(O)c(Cl)c2)SC(=S)N1Cc1ccccc1	TRPC6 act 152, TRPC4 act 97, TRPC4 potent 35 | HEK293 MPD ctr-2 active | HEK293 MPD ctr 2-2 inactive | TRPC4 ctr mod 538% | TRPC4 ctr inh 2 inactive | TRPC6 block conf inactive | TRPC6 act conf 594%
COCc1cc(C)nc(SCC(=O)Nc2ccc3c(c2)n(C)c(=O)n3C)c1C#N	none
COC(=O)[C@@H]1CCCN1Cc1nc(Cc2ccccc2F)no1	none
CC1=C(C(=O)OCC(C)C)C(c2cccc(F)c2)N2C(=O)C(C)SC2=N1 (stereo not given)	none
O=C(Cn1c(-c2ccccc2)c[n+]2ccsc12)c1ccccc1	TRPC6 inh -5.29, TRPC4 inh -11 | HEK293 MPD ctr-2 inactive | HEK293 MPD ctr 2-2 inactive | TRPC4 ctr mod 16.5% | TRPC4 ctr inh 2 57.5% | TRPC6 block conf inactive | TRPC6 act conf inactive
CCOC(CCNC(=O)c1cc2c(=O)[nH]c3ccccc3c2s1)OCC	none
Cc1cccc(C)c1NC(=O)c1cccnc1	TRPC6 inh -6.3 | HEK293 MPD ctr-2 inactive | HEK293 MPD ctr 2-2 inactive | TRPC4 ctr mod inactive | TRPC4 ctr inh 2 inactive | TRPC6 block conf inactive | TRPC6 act conf inactive
COc1cccc(CN(C)C(=O)c2ccc(N3CCCC3)c([N+](=O)[O-])c2)c1	none
COc1ccc(C(=O)COc2ccc(F)cc2)c(O)c1	none
Brc1cccc(-c2cnc3n2CCCCC3)c1	TRPC6 inh -5.4 | HEK293 MPD ctr-2 136% | HEK293 MPD ctr 2-2 inactive | TRPC4 ctr mod 24% | TRPC4 ctr inh 2 48% | TRPC6 block conf 54%
COc1ccc(-c2noc(N3CCCC(C(=O)Nc4cc(F)ccc4F)C3)n2)cc1 (stereo not given)	none
CCn1cnc2cc(NCc3ccc(C)cc3)ccc21	none
CNC(=O)N(O)C1N(/N=C/c2cc(Br)ccc2O)C(=S)SC1(C)C (stereo not given)	TRPC6 inh -6.7 | TRPC4 sel inh 2 inactive | TRPC4 spec -12% | HEK293 MPD ctr 2-1 inactive | HEK293 MPD ctr-1 -212% | TRPC6 block conf inactive | TRPC6 act conf inactive
